Data set [1] in a line: Ratio of drug uptake in brain to plasma in Sprague-Dawley rat at 10 mg/kg, po. As to conditions: read-out: BPR. Also on record: dose 10 mg/kg, route oral. Type of data set: ADME, organism-based. The gist of the method: (§1)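 Sprague-Dawley rats dosed orally at 10 mg/kg in 0.5% methocel. Drug levels measured by bioanalysis of plasma, brain and CSF; brain/plasma ratio derived from these. Interanimal variability under 20%.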

The target in data set [2] is T1, Muscarinic acetylcholine receptor M1 (Homo sapiens) (UniProt P11229).
T1 sequence (whole entry): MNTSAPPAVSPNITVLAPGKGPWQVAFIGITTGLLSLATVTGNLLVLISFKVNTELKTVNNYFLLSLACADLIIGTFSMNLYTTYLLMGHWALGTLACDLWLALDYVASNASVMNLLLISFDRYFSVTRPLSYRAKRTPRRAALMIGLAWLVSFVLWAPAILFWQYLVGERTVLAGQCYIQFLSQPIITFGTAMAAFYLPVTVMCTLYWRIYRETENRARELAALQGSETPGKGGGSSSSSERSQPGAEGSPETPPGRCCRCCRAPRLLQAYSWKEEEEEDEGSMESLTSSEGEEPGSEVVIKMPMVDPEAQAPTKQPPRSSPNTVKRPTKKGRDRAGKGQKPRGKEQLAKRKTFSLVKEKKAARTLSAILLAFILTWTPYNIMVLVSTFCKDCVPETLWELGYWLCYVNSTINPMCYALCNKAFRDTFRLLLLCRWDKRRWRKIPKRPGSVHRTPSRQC
As to the kind of experiment: Positive allosteric modulation at human muscarinic M1 receptor expressing CHO cells assessed as potentiation of acetylcholine-induced calcium mobilization by FLIPR assay. Type of data set: functional, cell-based. The gist of the method: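 CHO cells expressing human M1 receptor. Inflection point determined in the presence of an EC20 concentration of acetylcholine. Mean of at least two experiments; interassay variability ±30%.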
A general note: A change in cytosolic calcium serves as a functional read-out for many receptors and channels.

Data set [3] deals with Plasma. As to the kind of experiment: Plasma concentration in Sprague-Dawley rat at 10 mg/kg, po. Type of data set: ADME, organism-based. More on the design: dose 10 mg/kg, route oral. Conditions: in vivo. The gist of the method: as §1
Data set [4] is described as follows: Ratio of drug uptake in CSF to fraction unbound in plasma in rat. The format is ADME, cell-free. The gist of the method:
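Sprague-Dawley rats, oral 10 mg/kg in 0.5% methocel. CSF level divided by unbound plasma level, with unbound plasma derived using rat plasma protein binding values.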

A further data set concerns Brain. As to the kind of experiment: Drug uptake in Sprague-Dawley rat brain at 10 mg/kg, po. Also on record: dose 10 mg/kg, route oral. As to conditions: in vivo, read-out: Drug uptake. Type of data set: ADME, organism-based. The gist of the method:
as §1

Data set [5] can be described thus: Plasma protein binding in human. Type of data set: ADME, cell-free. Conditions: read-out: PPB (converted).
A short description of data set [6]: Plasma protein binding in rat. The format is ADME, cell-free. As to conditions: read-out: PPB (converted).
Data set [7] can be described thus: Drug uptake in Sprague-Dawley rat CSF at 10 mg/kg, po. The format is ADME, organism-based, Cerebrospinal fluid. Also on record: dose 10 mg/kg, route oral. As to conditions: in vivo, read-out: Drug uptake. The gist of the method: as §1
Data set [8] deals with Voltage-gated inwardly rectifying potassium channel KCNH2 (Homo sapiens, UniProt Q12809). As to the kind of experiment: Binding affinity to human ERG at <1 uM.
Chain of Voltage-gated inwardly rectifying potassium channel KCNH2 (Q12809 whole entry): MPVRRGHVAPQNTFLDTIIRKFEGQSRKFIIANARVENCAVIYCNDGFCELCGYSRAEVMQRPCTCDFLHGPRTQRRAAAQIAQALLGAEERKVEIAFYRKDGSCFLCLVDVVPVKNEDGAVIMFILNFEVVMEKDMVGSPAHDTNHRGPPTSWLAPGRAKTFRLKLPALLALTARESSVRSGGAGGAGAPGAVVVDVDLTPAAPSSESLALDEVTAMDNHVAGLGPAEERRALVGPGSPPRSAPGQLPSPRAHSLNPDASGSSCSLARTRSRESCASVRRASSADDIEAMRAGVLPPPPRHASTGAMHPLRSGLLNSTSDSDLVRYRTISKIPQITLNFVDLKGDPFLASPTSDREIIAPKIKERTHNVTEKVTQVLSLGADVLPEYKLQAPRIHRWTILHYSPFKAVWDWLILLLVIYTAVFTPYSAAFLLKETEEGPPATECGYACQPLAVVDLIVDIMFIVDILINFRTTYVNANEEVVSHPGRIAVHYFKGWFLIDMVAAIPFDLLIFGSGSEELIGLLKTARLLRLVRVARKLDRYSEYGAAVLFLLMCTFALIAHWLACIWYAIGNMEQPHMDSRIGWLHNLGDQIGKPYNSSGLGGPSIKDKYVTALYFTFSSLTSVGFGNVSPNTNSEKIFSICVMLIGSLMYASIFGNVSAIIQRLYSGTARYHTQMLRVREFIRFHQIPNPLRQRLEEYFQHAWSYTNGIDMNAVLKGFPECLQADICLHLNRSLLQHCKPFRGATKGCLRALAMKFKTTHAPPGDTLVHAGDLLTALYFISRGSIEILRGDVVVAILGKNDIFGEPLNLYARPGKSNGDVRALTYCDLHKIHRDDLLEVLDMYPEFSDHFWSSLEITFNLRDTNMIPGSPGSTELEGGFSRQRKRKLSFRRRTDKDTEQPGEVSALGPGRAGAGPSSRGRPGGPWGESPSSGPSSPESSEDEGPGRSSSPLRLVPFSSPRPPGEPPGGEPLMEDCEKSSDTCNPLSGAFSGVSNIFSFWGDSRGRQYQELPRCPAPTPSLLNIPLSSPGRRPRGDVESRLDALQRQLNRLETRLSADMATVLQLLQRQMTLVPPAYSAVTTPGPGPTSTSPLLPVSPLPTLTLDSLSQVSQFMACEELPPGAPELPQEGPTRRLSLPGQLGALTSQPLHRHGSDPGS
Data set [9] concerns the target T1, Muscarinic acetylcholine receptor M1 (Homo sapiens). In words: Positive allosteric modulation at human muscarinic M1 receptor expressing CHO cells assessed as potentiation of acetylcholine-induced calcium mobilization at 0.1 to 1 uM by FLIPR assay. The format is functional, cell-based. The gist of the method:
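Human M1-expressing CHO cells; calcium mobilization read-out. Acetylcholine dose–response curves run with modulator at rising concentrations from 0.1 to 1 μM; fold potentiation taken from the leftward shift of the curve.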

Data set [10] has as its system Mus musculus. In words: Antiamnesic activity against in contextual fear conditioning B6SJL mouse modle assessed as reversal of scopolamine-induced episodic memory deficit in at 3 mg/kg. Type of data set: functional, organism-based. More on the design: dose 3 mg/kg. The gist of the method:
(§2)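 Contextual fear conditioning model of episodic memory in B6SJL mice; scopolamine-induced deficit; test agents given at 3, 10 and 30 mpk; read-out is reversal of the scopolamine deficit.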

Data set [11] relates to Plasma. In words: Plasma concentration in B6SJL mouse at 30 mg/kg. Also on record: dose 30 mg/kg. Type of data set: ADME, organism-based. Conditions: in vivo. The gist of the method:
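Plasma drug levels in B6SJL mice measured after 30 mpk dosing in the contextual fear conditioning study.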

Data set [12] deals with Mus musculus. In words: Antiamnesic activity against in contextual fear conditioning B6SJL mouse modle assessed as reversal of scopolamine-induced episodic memory deficit in at 10 mg/kg. The format is functional, organism-based. More on the design: dose 10 mg/kg. The gist of the method: as §2
Data set [13] in a line: Distribution coefficient, log D of the compound. The format is physicochemical. As to conditions: octanol/water.
Data set [14] deals with Mus musculus. In words: Antiamnesic activity against in contextual fear conditioning B6SJL mouse modle assessed as reversal of scopolamine-induced episodic memory deficit in at 30 mg/kg. Type of data set: functional, organism-based. More on the design: dose 30 mg/kg. The gist of the method: as §2

Activity calls are given as the source filed them. The calls are words filed in the database; no cut-off is given here. Some results are limits rather than exact numbers.

`O=C(O)c1cc(CN2CCc3ccccc3C2c2ccncc2)c2ccccn2c1=O` (stereo unspecified): in [1], the Kp was determined as 0.14. Besides, in data set [2], the IP is 0.053 µM. Besides, the concentration in the data set with Plasma [3] was found to be 9.78 µM; with Brain, 1340 nM; in data set [7], 230 nM. In [4], the Ratio is 0.37. For the same molecule, the fraction unbound is 0.04 in data set [5] and 0.06 in data set [6]. Also, the result in data set [8] was Active.

For the molecule `O=C(O)c1cc(CN2CCc3ccccc3C2C2CCCCC2)c2ccccn2c1=O` (stereo unspecified), the IP in data set [2] is over 100 µM. The same measure, in the same setting: the result for `CCOC(=O)C1Cc2ccccc2CN1Cc1cc(C(=O)O)c(=O)n2ccccc12` (stereo unspecified) reads over 100 µM; that for `COc1ccc2c(c1)CCN(Cc1cc(C(=O)O)c(=O)n3ccccc13)C2`, 1.4 µM; that for `O=C(O)c1cc(CN2CCc3ncccc3C2)c2ccccn2c1=O`, 0.83 µM.

Regarding `N#Cc1ccc2c(c1)CCN(Cc1cc(C(=O)O)c(=O)n3ccccc13)C2`, in data set [2], the IP stood at 0.61 µM.

`CSc1ccc2c(c1)CCN(Cc1cc(C(=O)O)c(=O)n3ccccc13)C2`: the IP in data set [2] is over 10 µM. The same measure, in the same setting: the result for `O=C(O)c1cc(CN2CCC(c3ncccn3)CC2)c2ccccn2c1=O` reads 13 µM; that for `O=C(O)c1cc(CN2CCc3ccncc3C2)c2ccccn2c1=O`, 1.7 µM; that for `O=C(O)c1cc(CN2CCC(n3ccnc3)CC2)c2ccccn2c1=O`, 1.9 µM.

`O=C(O)c1cc(CN2CCC(c3ccc(Cl)cc3)CC2)c2ccccn2c1=O`: in data set [2], the IP was 0.77 µM. In the case of `CCOC(=O)C1CN(Cc2cc(C(=O)O)c(=O)n3ccccc23)Cc2ccccc21` (stereo unspecified), in data set [2], the IP is 3.6 µM. For the molecule `O=C(O)c1cc(CN2CCc3ccccc3C2c2cccs2)c2ccccn2c1=O` (stereo unspecified), the IP in data set [2] stood at 0.6 µM. Take `O=C(O)c1cc(CN2CCc3cc(F)ccc3C2)c2ccccn2c1=O`: the IP in [2] turned out to be 0.78 µM. For `O=C(O)c1cc(CN2CCc3ccccc3C2c2ccccc2)c2ccccn2c1=O` (stereo unspecified), the IP in data set [2] is 0.56 µM.

On to `O=C(O)c1cc(CN2CCC(c3cc[nH]n3)CC2)c2ccccn2c1=O`, for which the IP in data set [2] came to 1.5 µM.

Take `O=C(O)c1cc(CN2CCc3cc(-c4ccccc4)ccc3C2)c2ccccn2c1=O`: the IP in data set [2] came to 0.56 µM. Regarding `O=C(O)c1cc(CN2CCC(n3cccn3)CC2)c2ccccn2c1=O`, in data set [2], the IP is 0.78 µM. With `O=C(O)c1cc(CN2CCc3ccc(Cl)cc3C2)c2ccccn2c1=O`, the IP in data set [2] amounted to 0.63 µM. Still for that read-out and setting: the result for `O=C(O)c1cc(CN2CCC(c3cccc(Cl)c3)CC2)c2ccccn2c1=O` reads 0.91 µM. Usually logD stands for the decadic logarithm of the distribution of all forms, ionised or not, between an organic phase and buffer at a given pH. Read a low logD as a more hydrophilic compound. Regarding `O=C(O)c1cc(CN2CCc3cc(Cl)ccc3C2)c2ccccn2c1=O`, the Kp in data set [1] was 0.86. In data set [9], the result was Active. For the same molecule, the IP in data set [2] was determined as 0.33 µM. In addition, the concentration in the data set on Plasma [3] is 4.25 µM; in the data set with Brain, 3690 nM; in [7], 86 nM; in the data set on Plasma [11], 16 µM. The Ratio in data set [4] turned out to be 0.63. In addition, the fraction unbound was 0.02 in data set [5] and 0.04 in data set [6]. For the same molecule, the outcome in the data set on Mus musculus [10], in the data set on Mus musculus [12] and with Mus musculus [14] was inactive. The log distribution coefficient (logD) in [13] came out at 2.37. Regarding `O=C(O)c1cc(CN2CCC(c3cnccn3)CC2)c2ccccn2c1=O`, the IP in data set [2] turned out to be 11 µM. `O=C(O)c1cc(CN2CCC(c3cncnc3)CC2)c2ccccn2c1=O`: the IP in [2] turned out to be 7 µM. Turning to `Cn1c(C2CCN(Cc3cc(C(=O)O)c(=O)n4ccccc34)CC2)nc2ccccc21`, the IP in data set [2] is 30 µM. Still for that read-out and setting: the result for `O=C(O)c1cc(CN2CCC(c3ccncn3)CC2)c2ccccn2c1=O` reads 4.3 µM. Regarding `O=C(O)c1cc(CN2CCC(n3cnc4ccccc43)CC2)c2ccccn2c1=O`, the IP in data set [2] amounted to 0.55 µM. Besides, the fraction unbound in [5] was 0.21; in data set [6], 0.24. Besides, the logD in [13] was determined as 0.92.

`COC(=O)C1c2ccccc2CCN1Cc1cc(C(=O)O)c(=O)n2ccccc12` (stereo unspecified): the IP in data set [2] stood at 1.7 µM. Still for that read-out and setting: the result for `N#Cc1ccc(C2CCN(Cc3cc(C(=O)O)c(=O)n4ccccc34)CC2)cc1` reads 1.3 µM. Same read-out and setting: the result for `O=C(O)c1cc(CN2CCC(c3cccnc3F)CC2)c2ccccn2c1=O` reads 0.84 µM. Regarding `O=C(O)c1cc(CN2CCC(c3ccc(Br)cc3)CC2)c2ccccn2c1=O`, in data set [2], the IP was 1.2 µM. On the same count and under the same terms, the result for `O=C(O)c1cc(CN2CCc3cc(Br)ccc3C2)c2ccccn2c1=O` reads 0.63 µM; that for `O=C(O)c1cc(CN2CCc3ccccc3C2)c2ccccn2c1=O`, 1.7 µM; that for `O=C(O)c1cc(CN2CCc3c(Cl)cccc3C2)c2ccccn2c1=O`, 0.85 µM. In the case of `COc1ccc(C2CCN(Cc3cc(C(=O)O)c(=O)n4ccccc34)CC2)cc1`, in data set [2], the IP came out at 4.3 µM.

For the molecule `O=C(O)c1cc(CN2CCC(n3nnc4ccccc43)CC2)c2ccccn2c1=O`, the IP in data set [2] was found to be 6 µM. On the same count and under the same terms, the result for `O=C(O)c1cc(CN2CCc3ccccc3C2c2ccccc2F)c2ccccn2c1=O` (stereo unspecified) reads 0.15 µM; that for `O=C(O)c1cc(CN2CCC(c3ccccc3F)CC2)c2ccccn2c1=O`, 1.7 µM. On to `O=C(O)c1cc(CN2CCC(n3ccnn3)CC2)c2ccccn2c1=O`, for which the IP in data set [2] stood at 1.7 µM. `O=C(O)c1cc(CN2CCc3cc(-c4ccncc4)ccc3C2)c2ccccn2c1=O`: the IP in data set [2] turned out to be 0.39 µM. Turning to `O=C(O)c1cc(CN2CCC(c3cccc(F)n3)CC2)c2ccccn2c1=O`, the IP in data set [2] turned out to be 2.2 µM. Still for that read-out and setting: the result for `O=C(O)c1cc(CN2CCC(c3ccc(C(F)(F)F)cc3)CC2)c2ccccn2c1=O` reads 0.46 µM. As for `O=C(O)c1cc(CN2CCC(c3nc4ccccc4[nH]3)CC2)c2ccccn2c1=O`, in [2], the IP was 0.12 µM. In the data set with Plasma [3], this molecule gave a concentration of 0.132 µM. The fraction unbound was 0.18 in data set [5] and 0.23 in [6]. Take `O=C(O)c1cc(CN2CCC(c3ccc(F)nc3)CC2)c2ccccn2c1=O`: the IP in [2] is 2.1 µM. Take `Cc1ccc2c(c1)CCN(Cc1cc(C(=O)O)c(=O)n3ccccc13)C2`: in [2], the IP amounted to 1.1 µM.

With `O=C(O)c1cc(CN2CCC(c3ccccc3)CC2)c2ccccn2c1=O`, the IP in data set [2] was determined as 1.3 µM. Still for that read-out and setting: the result for `O=C(O)c1cn(Cc2ccc3ccccc3c2)c2ccccc2c1=O` reads 0.08 µM.

On to `N#Cc1ccc(N2CCN(Cc3cc(C(=O)O)c(=O)n4ccccc34)CC2)cc1`, for which the IP in [2] amounted to 0.52 µM. Further, the Ratio in [4] is listed as 0.42. Consider `O=C(O)c1cc(CN2CCc3cnccc3C2)c2ccccn2c1=O`, for which, in data set [2], the IP was determined as 0.9 µM. `O=C(O)c1cc(CN2CCC(c3ccc(F)cc3)CC2)c2ccccn2c1=O`: the IP in data set [2] came to 1.7 µM. As for `O=C(O)c1cc(CN2CCc3ncncc3C2)c2ccccn2c1=O`, the IP in data set [2] came to 1.8 µM. On the same count and under the same terms, the result for `CCOC(=O)C1c2ccccc2CCN1Cc1cc(C(=O)O)c(=O)n2ccccc12` (stereo unspecified) reads 0.34 µM; that for `O=C(O)c1cc(CN2CCC(c3cccc(F)c3)CC2)c2ccccn2c1=O`, 1.5 µM; that for `O=C(O)c1cc(CN2CCC(c3ccncc3)CC2)c2ccccn2c1=O`, 0.95 µM.

Values taken from ChEMBL document CHEMBL1681740, “Quinolizidinone carboxylic acid selective M1 allosteric modulators: SAR in the piperidine series” (Bioorg Med Chem Lett, 2011).
